Assay results published in ChEMBL document CHEMBL4834477, “Synthesis and biological evaluation of novel purinyl quinazolinone derivatives as PI3Kδ-specific inhibitors for the treatment of hematologic malignancies” (Bioorg Med Chem, 2021).
Activity calls are given as the source filed them. The calls are words filed in the database; no cut-off is given here.

Assays:
[1] = Toxicity in Balb/c nude mouse xenografted with human MOLT-4 cells assessed as changes in body weight at 10 mg/kg, po administered via gavage qd for 57 days; assay type: organism-based; settings: in vivo, 1368 h, dose 10 mg/kg/day, time 57 day
Summary of the method: (§1)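 MOLT-4 cells (2×10^6 in 0.1 mL D-PBS) implanted subcutaneously on the back of BALB/c-nude mice. Once tumours grew, mice were dosed daily by oral gavage at 10 mg/kg for 57 consecutive days. Tumours measured by caliper, with volume = ½ × […]. Body weight was tracked over the same period.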

[2] = Half life in Sprague-Dawley rat at 3 mg/kg, po measured for 24 hrs by LC-MS/MS analysis; assay type: ADME, organism-based; settings: in vivo
Summary of the method: (§2)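 Sprague-Dawley rats dosed orally at 1 or 3 mg/kg, three animals per group. Blood sampled at 0.25, 0.5, 1, 2, 4, 8 and 24 h post-dose. Plasma separated by centrifugation, extracted and quantified by LC-MS/MS. PK parameters (Cmax, AUClast, Tmax, t1/2) derived by non-compartmental software.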

MOLT-4 [3] = test: Antiproliferative activity against human MOLT-4 cells assessed as cell viability at 20 uM by CellTiter-Glo luminescent cell viability assay (reference value: 100%); assay type: functional; settings: read-out: Activity
SU-DHL10 [4] = test: Induction of apoptosis in human SU-DHL-10 cells assessed as late apoptotic cells at 20 uM measured after 24 hrs by AnnexinV-FITC/PI staining based flowcytometry method (reference value: 3.48%); assay type: functional
Summary of the method: (§3)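 Cells exposed to 20 μM compound for 24 h, washed with cold PBS, and stained with Annexin V-FITC and propidium iodide for 15 min at room temperature. Viable, early apoptotic, late apoptotic and necrotic populations quantified by flow cytometry.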

SU-DHL-5 = test: Antiproliferative activity against human SU-DHL-5 cells assessed as cell viability at 10 uM by CellTiter-Glo luminescent cell viability assay (reference value: 100%); assay type: functional; settings: read-out: Activity
MOLT-4 [5] = test: Induction of apoptosis in human MOLT-4 cells assessed as necrotic cells at 20 uM measured after 24 hrs by AnnexinV-FITC/PI staining based flowcytometry method (reference value: 0.51%); assay type: functional; summary of the method: as §3
SU-DHL10 [6] = test: Induction of apoptosis in human SU-DHL-10 cells assessed as necrotic cells at 20 uM measured after 24 hrs by AnnexinV-FITC/PI staining based flowcytometry method (reference value: 0.2%); assay type: functional; summary of the method: as §3
SU-DHL10 [7] = test: Induction of apoptosis in human SU-DHL-10 cells assessed as viable cells at 20 uM measured after 24 hrs by AnnexinV-FITC/PI staining based flowcytometry method (reference value: 90%); assay type: functional; settings: read-out: Activity; summary of the method: as §3
MOLT-4 [8] = test: Induction of apoptosis in human MOLT-4 cells assessed as early apoptotic cells at 20 uM measured after 24 hrs by AnnexinV-FITC/PI staining based flowcytometry method (reference value: 2.04%); assay type: functional; summary of the method: as §3
MOLT-4 [9] = test: Induction of apoptosis in human MOLT-4 cells assessed as viable cells at 20 uM measured after 24 hrs by AnnexinV-FITC/PI staining based flowcytometry method (reference value: 95.3%); assay type: functional; settings: read-out: Activity; summary of the method: as §3
[10] = target: T1, Phosphatidylinositol 4,5-bisphosphate 3-kinase catalytic subunit delta isoform (Homo sapiens) (UniProt O00329); test: Inhibition of PI3Kdelta in human SU-DHL-5 cells assessed as inhibition of AKT phosphorylation at Ser473 residue at 1 to 5 uM measured after 3 hrs by western blot assay; assay type: cell-based; settings: dose 1-5 µM
T1 sequence (whole entry): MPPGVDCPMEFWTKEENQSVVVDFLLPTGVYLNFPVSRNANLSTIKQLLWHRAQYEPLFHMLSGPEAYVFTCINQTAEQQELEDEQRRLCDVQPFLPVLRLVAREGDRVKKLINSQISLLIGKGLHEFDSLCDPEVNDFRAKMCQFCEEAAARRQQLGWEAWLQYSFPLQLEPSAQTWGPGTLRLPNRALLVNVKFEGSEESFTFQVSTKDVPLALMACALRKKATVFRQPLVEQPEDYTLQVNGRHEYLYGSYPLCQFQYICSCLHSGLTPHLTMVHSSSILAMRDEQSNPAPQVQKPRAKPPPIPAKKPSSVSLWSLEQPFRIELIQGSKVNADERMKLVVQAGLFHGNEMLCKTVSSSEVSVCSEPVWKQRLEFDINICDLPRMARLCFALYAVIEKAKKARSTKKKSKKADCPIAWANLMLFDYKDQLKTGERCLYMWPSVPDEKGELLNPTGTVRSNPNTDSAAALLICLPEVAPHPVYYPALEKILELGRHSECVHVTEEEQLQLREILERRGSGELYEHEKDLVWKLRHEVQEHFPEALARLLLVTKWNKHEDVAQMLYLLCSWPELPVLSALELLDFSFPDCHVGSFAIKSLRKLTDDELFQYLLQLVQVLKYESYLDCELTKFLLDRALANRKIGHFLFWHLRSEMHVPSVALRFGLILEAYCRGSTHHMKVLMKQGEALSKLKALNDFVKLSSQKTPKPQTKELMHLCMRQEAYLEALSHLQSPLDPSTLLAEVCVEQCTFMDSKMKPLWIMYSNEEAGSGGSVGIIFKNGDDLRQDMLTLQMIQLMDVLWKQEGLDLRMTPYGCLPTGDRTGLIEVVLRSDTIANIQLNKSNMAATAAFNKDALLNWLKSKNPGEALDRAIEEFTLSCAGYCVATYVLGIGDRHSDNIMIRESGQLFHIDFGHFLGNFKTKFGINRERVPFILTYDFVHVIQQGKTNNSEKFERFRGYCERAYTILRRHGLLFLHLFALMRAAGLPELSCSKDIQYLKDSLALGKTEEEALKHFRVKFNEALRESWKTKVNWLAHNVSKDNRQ
Summary of the method: (§4)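 Treatment lasted 3 h: SUDHL-5 at 1 μM, MOLT-4 at 5 μM. Cells washed twice in cold PBS and lysed. Proteins resolved on 10–12% SDS-PAGE and blotted to PVDF. Probed for p-AKT S473, p-AKT T308, p-S6 and p-4E-BP1, with β-actin as loading control.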

[11] = target: T1, Phosphatidylinositol 4,5-bisphosphate 3-kinase catalytic subunit delta isoform (Homo sapiens); test: Inhibition of PI3Kdelta in human MOLT-4 cells assessed as inhibition of AKT phosphorylation at Ser473 residue at 1 to 5 uM measured after 3 hrs by western blot assay; assay type: cell-based; settings: dose 1-5 µM; summary of the method: as §4
[12] = AUC (last) in Sprague-Dawley rat at 3 mg/kg, po measured for 24 hrs by LC-MS/MS analysis; assay type: ADME, organism-based; set-up: route oral, time 24 hrs, dose 3 mg/kg; settings: in vivo; summary of the method: as §2
SU-DHL10 [13] = test: Induction of apoptosis in human SU-DHL-10 cells assessed as early apoptotic cells at 20 uM measured after 24 hrs by AnnexinV-FITC/PI staining based flowcytometry method (reference value: 6.32%); assay type: functional; summary of the method: as §3
[14] = target: T1, Phosphatidylinositol 4,5-bisphosphate 3-kinase catalytic subunit delta isoform (Homo sapiens); test: Inhibition of PI3Kdelta in human SU-DHL-5 cells assessed as inhibition of AKT phosphorylation at Thr308 residue at 1 to 5 uM measured after 3 hrs by western blot assay; assay type: cell-based; settings: dose 1-5 µM; summary of the method: as §4
MOLT-4 [15] = test: Antitumour activity against human MOLT-4 cells xenografted in Balb/c nude mouse assessed as inhibition of tumour growth at 10 mg/kg, po administered via gavage qd for 57 days; assay type: functional; settings: dose 10.0 mg/kg/day, time 57.0 day; summary of the method: as §1
MOLT-4 [16] = test: Induction of apoptosis in human MOLT-4 cells assessed as late apoptotic cells at 20 uM measured after 24 hrs by AnnexinV-FITC/PI staining based flowcytometry method (reference value: 2.17%); assay type: functional; summary of the method: as §3
MRC5 = test: Cytotoxicity against human MRC5 cells assessed as inhibition of cell viability measured after 48 hrs by MTT assay; assay type: cell-based; settings: MRC5, 48 h
Summary of the method: (§5)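 MTT assay in MRC-5 cells seeded at 2×10^6 cells/mL. Compound given in 1% FBS EMEM for 48 h at 37 °C in CO2. MTT solution then added for 3 h at 37 °C. Medium removed and formazan dissolved in DMSO.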

[17] = Tmax in Sprague-Dawley rat at 3 mg/kg, po measured for 24 hrs by LC-MS/MS analysis; assay type: ADME, organism-based; settings: in vivo; summary of the method: as §2
[18] = target: T1, Phosphatidylinositol 4,5-bisphosphate 3-kinase catalytic subunit delta isoform (Homo sapiens); test: Inhibition of PI3Kdelta in human MOLT-4 cells assessed as inhibition of AKT phosphorylation at Thr308 residue at 1 to 5 uM measured after 3 hrs by western blot assay; assay type: cell-based; settings: dose 1-5 µM; summary of the method: as §4
[19] = Cytotoxicity against human MRC5 cells assessed as inhibition of cell viability at 20 uM measured after 48 hrs by MTT assay; assay type: cell-based; settings: read-out: INH; summary of the method: as §5
[20] = Cmax in Sprague-Dawley rat at 3 mg/kg, po measured for 24 hrs by LC-MS/MS analysis; assay type: ADME, organism-based; set-up: route oral, time 24 hrs, dose 3 mg/kg; settings: in vivo; summary of the method: as §2

CC[C@H](Nc1ncnc2[nH]cnc12)c1nc2cccc(F)c2c(=O)n1-c1ccccc1 [IDELALISIB]
Activity [1]: Non-Toxic | half-life [2]: 2.7 h | viability at 20 µM (MOLT-4 [3]): 74.6% | Activity (SU-DHL10 [4]): 30.4% | viability at 10 µM (SU-DHL-5): 41.3% | Activity (MOLT-4 [5]): 2.34% | Activity (SU-DHL10 [6]): 1.7% | viability at 20 µM (SU-DHL10 [7]): 12.2% | Activity (MOLT-4 [8]): 19.2% | viability at 20 µM (MOLT-4 [9]): 56.5% | inhibition [10]: Active | inhibition [11]: Active | AUC(0-t) at 24 h [12]: 0.202 µg·h/mL | Activity (SU-DHL10 [13]): 55.7% | inhibition [14]: Active | inhibition (MOLT-4 [15]): Active | Activity (MOLT-4 [16]): 22% | IC50 (MRC5): > 100 µM | Tmax [17]: 0.5 h | inhibition [18]: Active | cytotoxicity at 48 h, 20 µM [19]: 18.4% | Cmax [20]: 0.053 µg/mL
